Laboratory results reported in ChEMBL document CHEMBL4152206, “Design, synthesis, cytotoxicity and mechanism of novel dihydroartemisinin-coumarin hybrids as potential anti-cancer agents” (Eur J Med Chem, 2018).
Calls of active or inactive are those of the source. The rule behind the calls is not given here.

Experiments:
HT-29 [1] = assay: Cytotoxicity against human HT-29 cells after 96 hrs under hypoxic condition by MTT assay; type: functional, cell-based; conditions: Homo sapiens, HT-29, 96 h; read-out: IC50
Summary of the method: (§1)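 MTT viability assay in HT-29 (high CA IX) and MDA-MB-231 (normal CA IX) cells under normoxic and hypoxic conditions; IC50 values reported.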

HT-29 [2] = assay: Cell cycle arrest in human HT-29 cells assessed as accumulation at sub-G1 phase at 10 uM by RNase/propidium iodide staining-based flow cytometric analysis; type: functional; conditions: TDE = time-dependent effect
Summary of the method: (§2)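 HT-29 cells exposed to 10 µM for different times (up to 72 h); sub-G1 fraction measured by flow cytometry.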

HT-29 [3] = assay: Induction of apoptosis in human HT-29 cells assessed as early apoptotic cells at 5 uM after 48 hrs by Annexin V-FITC/propidium iodide staining-based flow cytometric analysis (reference value: 0.07%); type: functional
HT-29 [4] = assay: Induction of mitochondrial membrane potential loss in human HT-29 cells at 20 uM measured after 3 hrs by Rh123 dye-based flow cytometric analysis; type: functional, cell-based
Summary of the method: (§3)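 HT-29 cells exposed to 20 µM for different times, stained with Rh123 for 40 min, trypsinised (0.25%), washed three times in PBS; mitochondrial membrane potential read by flow cytometry.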

HT-29 [5] = assay: Induction of apoptosis in human HT-29 cells assessed as early apoptotic cells at 10 uM after 48 hrs by Annexin V-FITC/propidium iodide staining-based flow cytometric analysis (reference value: 0.07%); type: functional
HT-29 [6] = assay: Growth inhibition of human HT-29 cells pretreated with 10 uM liproxstatin-1 for 1 hr followed by 10 uM compound addition and measured after 72 hrs by MTT assay; type: functional, cell-based
[7] = molecular target: Carbonic anhydrase 9 (Homo sapiens) (UniProt Q16790); assay: Inhibition of carbonic anhydrase 9 in human HT-29 cells assessed as induction of cellular pH decrease at 10 uM after 24 hrs by BCECF-AM staining-based flow cytometric analysis; type: cell-based
Summary of the method: (§4)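 Intracellular pH in HT-29 cells exposed to 10 µM for 0, 3, 12 and 24 h: stained 40 min with BCECF-AM, trypsinised (0.25%), PBS-washed, fluorescence read by flow cytometry.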

MDA-MB-231 [8] = assay: Cytotoxicity against human MDA-MB-231 cells after 96 hrs under normoxic condition by MTT assay; type: functional, cell-based; conditions: Homo sapiens, MDA-MB-231, 96 h; read-out: IC50; summary of the method: as §1
HT-29 [9] = assay: Cell cycle arrest in human HT-29 cells assessed as accumulation at sub-G1 phase at 10 uM up to 48 hrs by RNase/propidium iodide staining-based flow cytometric analysis; type: functional; summary of the method: as §2
HT-29 [10] = assay: Induction of morphological changes in human HT-29 cells assessed as reduction in cell number after 96 hrs; type: functional, cell-based
HT-29 [11] = assay: Induction of ferroptosis in human HT-29 cells at 10 uM after 72 hrs by MTT assay; type: functional, cell-based
HT-29 [12] = assay: Cell cycle arrest in human HT-29 cells assessed as accumulation at G0/G1 phase at 10 uM after 48 hrs by RNase/propidium iodide staining-based flow cytometric analysis (reference value: 70.48%); type: functional
HT-29 [13] = assay: Cell cycle arrest in human HT-29 cells assessed as accumulation at sub-G1 phase at 10 uM after 48 to 72 hrs by RNase/propidium iodide staining-based flow cytometric analysis; type: functional; summary of the method: as §2
HT-29 [14] = assay: Cell cycle arrest in human HT-29 cells assessed as accumulation at G0/G1 phase at 2.5 uM after 48 hrs by RNase/propidium iodide staining-based flow cytometric analysis (reference value: 70.48%); type: functional
[15] = molecular target: Carbonic anhydrase 9 (Homo sapiens) (UniProt Q16790); assay: Inhibition of carbonic anhydrase 9 in human HT-29 cells assessed as induction of cellular pH decrease at 10 uM after 3 to 12 hrs by BCECF-AM staining-based flow cytometric analysis; type: cell-based; summary of the method: as §4
HT-29 [16] = assay: Cytotoxicity against human HT-29 cells after 96 hrs under normoxic condition by MTT assay; type: functional, cell-based; conditions: Homo sapiens, HT-29, 96 h; read-out: IC50; summary of the method: as §1
HT-29 [17] = assay: Cell cycle arrest in human HT-29 cells assessed as accumulation at G0/G1 phase at 20 uM after 48 hrs by RNase/propidium iodide staining-based flow cytometric analysis (reference value: 70.48%); type: functional
HT-29 [18] = assay: Induction of apoptosis in human HT-29 cells assessed as early apoptotic cells at 2.5 uM after 48 hrs by Annexin V-FITC/propidium iodide staining-based flow cytometric analysis (reference value: 0.07%); type: functional
HT-29 [19] = assay: Growth inhibition of human HT-29 cells pretreated with 5 to 40 uM liproxstatin-1 for 1 hr followed by 10 uM compound addition and measured after 48 hrs by MTT assay
MDA-MB-231 [20] = assay: Cytotoxicity against human MDA-MB-231 cells after 96 hrs under hypoxic condition by MTT assay; type: functional, cell-based; conditions: Homo sapiens, MDA-MB-231, 96 h; read-out: IC50; summary of the method: as §1
HT-29 [21] = assay: Cell cycle arrest in human HT-29 cells assessed as accumulation at G0/G1 phase at 5 uM after 48 hrs by RNase/propidium iodide staining-based flow cytometric analysis (reference value: 70.48%); type: functional
HT-29 [22] = assay: Induction of morphological changes in human HT-29 cells assessed as reduction in cell volume after 96 hrs; type: functional, cell-based
HT-29 [23] = assay: Induction of mitochondrial membrane potential loss in human HT-29 cells at 20 uM measured measured until 24 hrs by Rh123 dye-based flow cytometric analysis; type: functional, cell-based; summary of the method: as §3
HT-29 [24] = assay: Antimigratory activity in human HT-29 cells after 72 hrs by wound healing assay; type: functional, cell-based
Summary of the method: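 HT-29 cells plated 48 h before scratching; treated with 0, 0.31, 0.63, 1.25, 2.5 and 5 µM under normoxia; wound imaged by inverted microscope at 0 h and 72 h.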

HT-29 [25] = assay: Antimigratory activity in human HT-29 cells at 1.25 to 2.5 uM after 24 hrs by transwell assay; type: functional, cell-based

## Cc1c(Cl)c(=O)oc2cc(OCCn3cc(CO[C@H]4O[C@@H]5O[C@@]6(C)CC[C@H]7[C@H](C)CC[C@@H]([C@H]4C)[C@@]57OO6)nn3)ccc12
HT-29 [1]
  IC50: 0.17 µM
HT-29 [2]
  Activity: Tde
HT-29 [3]
  Activity: 4.8%
HT-29 [4]
  Activity: Active
HT-29 [5]
  Activity: 14.9%
HT-29 [6]
  growth inhibition (GI): inactive
[7]
  inhibition: Active
MDA-MB-231 [8]
  IC50: 18.4 µM
HT-29 [9]
  Activity: inactive
HT-29 [10]
  Activity: Dose-dependent effect
HT-29 [11]
  Activity: Active
HT-29 [12]
  Activity: 75.45%
HT-29 [13]
  Activity: <=60%
HT-29 [14]
  Activity: 72.28%
[15]
  inhibition: Active
HT-29 [16]
  IC50: 1.88 µM
HT-29 [17]
  Activity: 82.22%
HT-29 [18]
  Activity: 1.7%
HT-29 [19]
  growth inhibition (GI): inactive
MDA-MB-231 [20]
  IC50: 7.51 µM
HT-29 [21]
  Activity: 76.53%
HT-29 [22]
  Activity: Dose-dependent effect
HT-29 [23]
  Activity: inactive
HT-29 [24]
  Activity: Dose-dependent effect
HT-29 [25]
  Activity: Active
